Consider nine molecules from ChEMBL document CHEMBL2086248, “Synthesis of some novel 1-(2-naphthyl)-2-(imidazol-1-yl)ethanone oxime ester derivatives and evaluation of their anticonvulsant activity” (Eur J Med Chem, 2012).

The source made the active and inactive calls.

In data set [1] the test system is Mus musculus. The data set can be described thus: Anticonvulsant activity in mouse assessed as protection against maximal electroshock-induced seizures at 100 mg/kg, ip after 4 hrs. It counts as functional, organism-based. Also noted: dose 100 mg/kg. In short, it runs like this:
(§1)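 Swiss albino mice (20-24 g) received an ip suspension in 30% aqueous PEG 400 and were tested 0.5 h and 4 h after dosing. Shock was delivered through corneal electrodes from a constant current unit, with 0.9% saline dropped into the eyes first. Protection meant abolition of the hind limb tonic extension. Scored as number protected/number tested, one mouse per dose and time.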
For orientation: The maximal electroshock test induces tonic seizures with an electrical stimulus.

The subject of data set [2] is Mus musculus. The data set can be described thus: Anticonvulsant activity in mouse assessed as protection against maximal electroshock-induced seizures at 30 mg/kg, ip after 4 hrs. It counts as functional, organism-based. Also noted: dose 30 mg/kg. In short, it runs like this: as §1
In data set [3] the test system is Mus musculus. Description: Neurotoxicity in mouse assessed as motor impairment at 100 mg/kg, ip after 4 hrs by rotarod test. Type of data set: toxicity, organism-based. Also noted: dose 100 mg/kg, route intraperitoneal. The following applies: in vivo. In short, it runs like this: (§2)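 Swiss albino mice (20-24 g) were dosed ip with a suspension in 30% aqueous PEG 400 and tested 0.5 h or 4 h later. They were placed on a knurled wooden rod 1 inch in diameter, rotating at 6 rpm. Toxicity meant failure to stay on the rod for at least 1 min in each of three trials. Scored as number toxic/number tested (4 mice at 0.5 h, 2 at 4 h).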
A general note: Falling from the rotarod earlier than controls is read as motor impairment.

Data set [4] relates to Mus musculus. The data set can be described thus: Anticonvulsant activity in mouse assessed as protection against subcutaneous pentylenetetrazole-induced seizures at 300 mg/kg, ip after 4 hrs. Type of data set: functional, organism-based. Also noted: dose 300 mg/kg. In short, it runs like this:
(§3)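 Swiss albino mice (20-24 g) were dosed ip with a suspension in 30% aqueous PEG 400 and challenged 0.5 h or 4 h later. Protection meant no threshold seizure (clonic spasms lasting at least 5 s). Scored as number protected/number tested, one mouse per dose and time.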

Data set [5] deals with Mus musculus. The data set can be described thus: Anticonvulsant activity in mouse assessed as protection against maximal electroshock-induced seizures at 100 mg/kg, ip after 0.5 hrs. Type of data set: functional, organism-based. Also noted: dose 100 mg/kg. In short, it runs like this: as §1
For data set [6], the system named is Mus musculus. The data set can be described thus: Anticonvulsant activity in mouse assessed as protection against subcutaneous pentylenetetrazole-induced seizures at 100 mg/kg, ip after 0.5 hrs. It counts as functional, organism-based. Also noted: dose 100 mg/kg. In short, it runs like this: as §3
Data set [7] relates to Mus musculus. The data set can be described thus: Anticonvulsant activity in mouse assessed as protection against maximal electroshock-induced seizures at 300 mg/kg, ip after 0.5 hrs. Type of data set: functional, organism-based. Also noted: dose 300 mg/kg. In short, it runs like this: as §1
For data set [8], the system named is Mus musculus. The data set can be described thus: Anticonvulsant activity in mouse assessed as protection against subcutaneous pentylenetetrazole-induced seizures at 300 mg/kg, ip after 0.5 hrs. Type of data set: functional, organism-based. Also noted: dose 300 mg/kg. In short, it runs like this:
as §3

Data set [9] relates to Mus musculus. The data set can be described thus: Anticonvulsant activity in mouse assessed as protection against subcutaneous pentylenetetrazole-induced seizures at 100 mg/kg, ip after 4 hrs. Type of data set: functional, organism-based. Also noted: dose 100 mg/kg. In short, it runs like this:
as §3

The subject of data set [10] is Mus musculus. The data set can be described thus: Neurotoxicity in mouse assessed as motor impairment at 30 mg/kg, ip after 0.5 hrs by rotarod test. It counts as toxicity, organism-based. Also noted: dose 30 mg/kg, route intraperitoneal. The following applies: in vivo. In short, it runs like this:
as §2

Data set [11] relates to Mus musculus. Description: Neurotoxicity in mouse assessed as motor impairment at 300 mg/kg, ip after 0.5 hrs by rotarod test. Type of data set: toxicity, organism-based. Also noted: dose 300 mg/kg, route intraperitoneal. The settings on record: in vivo. In short, it runs like this:
as §2

Data set [12] relates to Mus musculus. The data set can be described thus: Anticonvulsant activity in mouse assessed as protection against subcutaneous pentylenetetrazole-induced seizures at 30 mg/kg, ip after 0.5 hrs. It counts as functional, organism-based. Also noted: dose 30 mg/kg. In short, it runs like this:
as §3

For data set [13], the system named is Mus musculus. The data set can be described thus: Anticonvulsant activity in mouse assessed as protection against subcutaneous pentylenetetrazole-induced seizures at 30 mg/kg, ip after 4 hrs. Also noted: dose 30 mg/kg. It counts as functional, organism-based. In short, it runs like this: as §3
The test system of data set [14] is Mus musculus. Description: Neurotoxicity in mouse assessed as motor impairment at 100 mg/kg, ip after 0.5 hrs by rotarod test. Also noted: dose 100 mg/kg, route intraperitoneal. The settings on record: in vivo. Type of data set: toxicity, organism-based. In short, it runs like this: as §2
The subject of data set [15] is Mus musculus. Description: Anticonvulsant activity in mouse assessed as protection against maximal electroshock-induced seizures at 300 mg/kg, ip after 4 hrs. Type of data set: functional, organism-based. Also noted: dose 300 mg/kg. In short, it runs like this:
as §1

For data set [16], the system named is Mus musculus. Description: Anticonvulsant activity in mouse assessed as protection against maximal electroshock-induced seizures at 30 mg/kg, ip after 0.5 hrs. It counts as functional, organism-based. Also noted: dose 30 mg/kg. In short, it runs like this:
as §1

The test system of data set [17] is Mus musculus. The data set can be described thus: Neurotoxicity in mouse assessed as motor impairment at 300 mg/kg, ip after 4 hrs by rotarod test. Type of data set: toxicity, organism-based. The settings on record: in vivo. Also noted: dose 300 mg/kg, route intraperitoneal. In short, it runs like this: as §2
The test system of data set [18] is Mus musculus. Description: Neurotoxicity in mouse assessed as motor impairment at 30 mg/kg, ip after 4 hrs by rotarod test. The following applies: in vivo. It counts as toxicity, organism-based. Also noted: dose 30 mg/kg, route intraperitoneal. In short, it runs like this:
as §2

On to `CCCC(CCC)C(=O)[O-].[Na+]` [VALPROATE SODIUM], for which the result with Mus musculus [1], in the data set with Mus musculus [2], in the data set with Mus musculus [4], in the data set on Mus musculus [5], with Mus musculus [6] and with Mus musculus [9] was inactive. The outcome in the data set with Mus musculus [12], with Mus musculus [13], in the data set with Mus musculus [15] and with Mus musculus [16] was inactive. Moreover, the Activity entry with Mus musculus [3], with Mus musculus [10], in the data set with Mus musculus [11], in the data set with Mus musculus [14], with Mus musculus [17] and in the data set with Mus musculus [18] was “Non-toxic” throughout. Further, the result in the data set with Mus musculus [7] and in the data set with Mus musculus [8] was Active.

`CCC(=O)O/N=C(\Cn1ccnc1)c1ccc2ccccc2c1.Cl`: the result in the data set with Mus musculus [1], with Mus musculus [2], with Mus musculus [4], with Mus musculus [6], with Mus musculus [9] and in the data set with Mus musculus [12] was inactive. The result in the data set on Mus musculus [13], in the data set on Mus musculus [15] and in the data set with Mus musculus [16] was inactive. Also, the Activity result in the data set with Mus musculus [3], in the data set on Mus musculus [10], in the data set with Mus musculus [11], with Mus musculus [14], in the data set on Mus musculus [17] and in the data set on Mus musculus [18] was “Non-toxic” throughout. Moreover, the outcome in the data set with Mus musculus [5], with Mus musculus [7] and in the data set on Mus musculus [8] was Active.

With `COc1ccc(C(=O)O/N=C(\Cn2ccnc2)c2ccc3ccccc3c2)cc1`, the outcome in the data set with Mus musculus [1], with Mus musculus [2], in the data set on Mus musculus [4], in the data set on Mus musculus [5], in the data set on Mus musculus [6] and in the data set with Mus musculus [7] was inactive. Further, the result in the data set with Mus musculus [9], in the data set with Mus musculus [12], in the data set on Mus musculus [13], with Mus musculus [15] and in the data set with Mus musculus [16] was inactive. Moreover, the Activity entry with Mus musculus [3], in the data set with Mus musculus [10], in the data set on Mus musculus [11], in the data set on Mus musculus [14], with Mus musculus [17] and in the data set on Mus musculus [18] was “Non-toxic” throughout. The result in the data set on Mus musculus [8] was Active.

Regarding `Cc1ccc(C(=O)O/N=C(\Cn2ccnc2)c2ccc3ccccc3c2)cc1`, the result in the data set on Mus musculus [1], in the data set on Mus musculus [2], in the data set on Mus musculus [9], in the data set with Mus musculus [12], with Mus musculus [13] and in the data set with Mus musculus [15] was inactive. Also, the result in the data set on Mus musculus [16] was inactive. The Activity entry in the data set on Mus musculus [3], with Mus musculus [10], in the data set with Mus musculus [11], with Mus musculus [14], with Mus musculus [17] and in the data set with Mus musculus [18] was “Non-toxic” in each case. Also, the result in the data set with Mus musculus [4], in the data set with Mus musculus [5], in the data set on Mus musculus [6], with Mus musculus [7] and in the data set on Mus musculus [8] was Active.

For the molecule `O=C(O/N=C(\Cn1ccnc1)c1ccc2ccccc2c1)c1cccc(Cl)c1`, the result in the data set with Mus musculus [1], in the data set on Mus musculus [5], in the data set with Mus musculus [7] and in the data set with Mus musculus [15] was Active. The outcome with Mus musculus [2], in the data set on Mus musculus [4], in the data set on Mus musculus [6], with Mus musculus [8], in the data set with Mus musculus [9] and with Mus musculus [12] was inactive. Further, the outcome in the data set on Mus musculus [13] and in the data set with Mus musculus [16] was inactive. For the same molecule, the Activity result with Mus musculus [3], in the data set on Mus musculus [10], in the data set with Mus musculus [11], in the data set on Mus musculus [14], with Mus musculus [17] and with Mus musculus [18] was “Non-toxic” each time.

On to `O=C(O/N=C(\Cn1ccnc1)c1ccc2ccccc2c1)c1ccccc1`, for which the outcome in the data set with Mus musculus [1], with Mus musculus [2], with Mus musculus [4], in the data set on Mus musculus [5], with Mus musculus [7] and with Mus musculus [15] was Active. Further, the Activity result with Mus musculus [3], in the data set with Mus musculus [10], with Mus musculus [11], in the data set on Mus musculus [14], with Mus musculus [17] and with Mus musculus [18] was “Non-toxic” in each case. Moreover, the outcome with Mus musculus [6], in the data set on Mus musculus [8], with Mus musculus [9], with Mus musculus [12], in the data set with Mus musculus [13] and in the data set with Mus musculus [16] was inactive.

`CC(C)CC(=O)O/N=C(\Cn1ccnc1)c1ccc2ccccc2c1.Cl`: the result in the data set with Mus musculus [1], in the data set on Mus musculus [5], in the data set with Mus musculus [7] and with Mus musculus [15] was Active. Also, the result in the data set on Mus musculus [2], with Mus musculus [4], with Mus musculus [6], with Mus musculus [8], in the data set with Mus musculus [9] and in the data set on Mus musculus [12] was inactive. Besides, the result in the data set with Mus musculus [13] and in the data set with Mus musculus [16] was inactive. Also, the Activity result in the data set with Mus musculus [3], with Mus musculus [10], with Mus musculus [11], in the data set with Mus musculus [14], in the data set on Mus musculus [17] and with Mus musculus [18] was “Non-toxic” each time.

In the case of `CCCC(CCC)C(=O)ON=C(Cn1ccnc1)c1ccc2ccccc2c1.Cl` (mixture of isomers), the result in the data set with Mus musculus [1], in the data set on Mus musculus [2], in the data set on Mus musculus [6], in the data set on Mus musculus [9], with Mus musculus [12] and with Mus musculus [13] was inactive. Further, the Activity entry in the data set with Mus musculus [3], in the data set with Mus musculus [10], with Mus musculus [11], in the data set with Mus musculus [14], in the data set on Mus musculus [17] and with Mus musculus [18] was “Non-toxic” throughout. For the same molecule, the outcome in the data set on Mus musculus [4], with Mus musculus [5], in the data set with Mus musculus [7], in the data set on Mus musculus [8], in the data set with Mus musculus [15] and in the data set with Mus musculus [16] was Active.

For the molecule `CCCCCC(=O)O/N=C(\Cn1ccnc1)c1ccc2ccccc2c1.Cl`, the outcome in the data set on Mus musculus [1], in the data set with Mus musculus [2], in the data set on Mus musculus [4], with Mus musculus [5], in the data set on Mus musculus [6] and in the data set on Mus musculus [7] was inactive. The outcome with Mus musculus [8], in the data set on Mus musculus [9], with Mus musculus [12], with Mus musculus [13], in the data set with Mus musculus [15] and in the data set with Mus musculus [16] was inactive. For the same molecule, the Activity result in the data set on Mus musculus [3], with Mus musculus [10], in the data set on Mus musculus [11], with Mus musculus [14], with Mus musculus [17] and with Mus musculus [18] was “Non-toxic” each time.
